# The list is not random: actives were taken first. Their share in the collection is about 3.8%.
# SIRT5 inh: SIRT5 desuccinylase inhibitors, primary screen, biochemical, fluorescence imaging, single point, set 5. NAD-dependent protein deacylase sirtuin-5, mitochondrial (Homo sapiens), Q9NXA8. Purified SirT5, succinyl-peptide AMC, trypsin-coupled fluorescence. inhibition, % at 15 µM. actives 1.1% (n = 330,000). AID 652115, 2013; in the data active means inhibition above about 15%; inconclusive means no clear call, values can overlap the other calls
# ARNT TACC3 PPI: disruptors of ARNT/TACC3 protein interaction, primary screen, biochemical, AlphaScreen, single concentration; Transforming acidic coiled-coil-containing protein 3 (Homo sapiens), Q9Y6A5; AlphaScreen His-ARNT PAS-B/GST-TACC3 binding, luminescence; TACC3 fragment carries E629A point mutation; inhibition, % at 9.99 µM; actives 0.66% (n = 390,000); AID 623870, 2012;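 active means mean inhibition of replicates at least 50% and at least half of replicates each reaching 50%; inconclusive means half or more replicates reach 50% but mean below 50%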;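 further: 0% = complete ARNT plus TACC3 wells and 100% = ARNT alone without TACC3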
# FN deposition inh: inhibitors of fibronectin matrix deposition, primary screen, AH1F cells, Alexa488-fibronectin fluorescence, plate reader. actives 0.086% (n = 350,000). AH1F fibroblasts, overnight. inhibition, % at 12.6 µM;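 active means mean inhibition across replicates of 30% or more, regardless of how many single replicates reach that level; inconclusive means mean under 30% yet at least half of replicates reach 30%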;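 further: positive control wells lacked labelled fibronectin entirely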
#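 Assay system: AH1F fibroblast monolayer, labelled fibronectin deposition. Amount: 10000 cells per well. Also added: labelled fibronectin 24 nM. Compound: single-point pinned compound. Incubation: cell attachment 1 h, compound and FN exposure overnight. Detection: fluorescence after three HBSS washes, excitation 485 nm, emission 525 nm. Read-out: inhibition of fibronectin deposition signal.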
# FGF22 binding: binders of human FGF22 protein, primary screen, FGF22 synaptogenesis inhibitor project, biophysical, thermal shift, single point; Fibroblast growth factor 22 (Homo sapiens), Q9HCT0; recombinant FGF22 thermal shift, SYPRO orange fluorescence; percent of sucrose octasulfate shift, DMSO zero; activity (Tm shift, normalised), % at 9.99 µM; actives 1.5% (n = 340,000);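 active means mean Tm shift, scaled 0 neutral to 100 positive control, at about 1.3% or above, every replicate too, limit read from the data; inconclusive means no clear call, values can overlap the other calls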
# Target sequence (Q9HCT0 whole entry, looked up): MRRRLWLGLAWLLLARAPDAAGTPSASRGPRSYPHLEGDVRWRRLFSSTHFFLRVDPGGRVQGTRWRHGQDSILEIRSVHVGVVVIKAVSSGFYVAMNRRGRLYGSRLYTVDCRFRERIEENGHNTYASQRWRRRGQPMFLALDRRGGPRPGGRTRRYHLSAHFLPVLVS
# DENV2 CPE: inhibitors of DENV2 cytopathic effect, primary screen, cell-based, plate reader, single concentration; DENV2-infected cells, cytopathic effect rescue; CPE inhibition, % at 9.99 µM; actives 1.7% (n = 350,000); in the data active means CPE inhibition above about 20%, passing the limit was not always enough; inconclusive means no clear call, values can overlap the other calls; tested in BHK-21 cells;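 further: 0% = median of neutral control wells and 100% = median of positive control wells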
# Xi reactivation: activators of inactive X chromosome reactivation, primary screen, imaging, XiGFP fibroblasts, GFP high-content imaging, set 2; XiGFP mouse fibroblasts, % GFP-positive cells imaging, 3 d; cells co-treated with 5-aza-dC sensitizer; scaled so ellipticine positive control = 100%; activation, % at 7.58 µM; actives 0.055% (n = 360,000);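 active means mean normalized replicate activation at least 10% and every replicate at or above 10%; inconclusive means only one of the two criteria met; inactive means mean below 10% and not all replicates reach 10%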;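 further: 0% = median of on-plate neutral control wells and 100% = ellipticine 6 µM median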
#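 Material: SV40-immortalized XiGFP fibroblast cells, line 68-5-11 | Buffer or medium: DMEM containing 5-aza-dC | Dosing: One concentration, pinned | Times: 3 d treatment, 15 min room-temperature fixation | Controls: Ellipticine 6 µM positive control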
# Active calls of the source: *; ? = inconclusive; . = not tested or not shown; ! = a repeat was not active.
SMILES,SIRT5 inh,ARNT TACC3 PPI,FN deposition inh,FGF22 binding,DENV2 CPE,Xi reactivation
N#C/C(=N\Nc1cc(Cl)cc(Cl)c1)c1nnc2n1CCCCC2,0,23,4,43*,3,0
CCNC(=O)C1(C)CCCN(C(=O)c2cc3ccccc3s2)C1 (configuration not stated),.,.,.,0,-7,0
CCOc1ccc(C2C([N+](=O)[O-])=C(C)N(C)C(=O)N2C)cc1OC (configuration not stated),.,7,.,43*,-7,0
O=C(CNC(=O)c1cccs1)N/N=C/c1ccc(Cl)cc1,-2,1,-3,0,6,0
COc1ccc(OC)c(-c2nnc3n2N=C(c2ccc(OC)c(OC4CCCC4)c2)CS3)c1,-1,.,1,0,-8,1
CCOC(=O)C1CCCN(Cc2nc(N)nc(Nc3ccc(OC)cc3)n2)C1 (configuration not stated),.,31*,.,.,.,.
CO[C@H]1CN(C)C(=O)c2cc(NC(=O)C3CC3)ccc2OC[C@@H](C)N(C(=O)C2CCCCC2)C[C@H]1C,-1,-3,-6,0,-5,0
CC(=O)Nc1cccc(NC(=O)Nc2cccc(F)c2)c1,-2,2,9,45*,12,0
COc1ccc(-c2ccc3c(c2)O[C@@H](CN(C)Cc2ccccc2C(=O)O)[C@H](C)CN([C@@H](C)CO)S3(=O)=O)cc1,-9,5,0,0,11,0
COc1ccc(CCn2c(C)cc(C(=O)CN3C(=O)C(=O)N(Cc4ccco4)C3=O)c2C)cc1,-1,9,7,1,2,34*
C[C@@H]1CN([C@@H](C)CO)C(=O)Cc2cc(NS(=O)(=O)c3ccc(F)cc3)ccc2O[C@H]1CN(C)CC1CCCCC1,16*,3,.,0,4,0
O=C1/C(=C\c2cc([N+](=O)[O-])ccc2O)SC(=S)N1Cc1ccc(Cl)cc1,16*,1,-7,0,?,0
Cc1nn(C)c(C)c1CNC(=O)Nc1cccc(Cl)c1,-4,6,0,43*,1,0
O=C(N[C@@H]1CC[C@H](CCNS(=O)(=O)c2ccc(Cl)cc2)O[C@H]1CO)c1ccccn1,4,31,-7,0,0,0
C/C=C/c1ccc([C@H]2[C@@H](CO)N(C(=O)COC)[C@H]2CNC(=O)CC)cc1,-2,-11,-1,0,-2,0
C[C@@H]1CN([C@H](C)CO)C(=O)CCCn2cc(nn2)CO[C@@H]1CN(C)Cc1cccc2c1OCCCO2,.,.,6,.,.,0
CN(C)c1ccc(C(=S)N2CCCCC2)cc1,2,-1,-3,43*,-5,0
CCCNC(=O)C[C@H]1CC[C@@H]2[C@H](COc3ccc(NC(=O)c4cc(F)cc(F)c4)cc3C(=O)N2C)O1,.,-2,-2,0,-4,0
C/C=C/c1ccc([C@H]2[C@@H](CO)N(C(C)=O)[C@@H]2CNC(=O)c2ccncc2)cc1,-8,-4,0,0,6,0
CCN(CC)S(=O)(=O)c1ccc(N/N=C/c2ccc(O)cc2O)nc1,.,46*,1,.,.,2
Cc1ccc(S(=O)(=O)Nc2ccc3c(c2)CC(=O)N([C@@H](C)CO)C[C@H](C)[C@H](CN(C)C(=O)Nc2ccccc2)O3)cc1,0,-1,.,.,.,1
O=C(C[C@@H]1C=C[C@@H](NC(=O)Nc2ccc3c(c2)OCO3)[C@@H](CO)O1)NCc1ccc(Cl)cc1,0,-2,.,0,0,0

# Screening results as filed in PubChem.
